Reference: the array DNA melting data of Ke et al. (doi:10.1101/2024.01.08.574731)

Experiments:
[1] = folding enthalpy; higher = less favourable; fluorescence melt of hairpins on a sequencing array, two-state fit; conditions: sodium 0.088 M
How it was run: (§1)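 Hairpins were imaged by Cy3 fluorescence on a sequenced MiSeq flow cell with annealed Cy3 and quencher oligos, in 50 mM Na-HEPES pH 8.0, 25 mM NaCl, in 2.5 °C steps up to 60 °C. Bootstrapped two-state fits of normalised signals gave melting temperature and folding enthalpy. Four replicates were combined by inverse variance, and fitted temperatures were raised by 9.35 °C to match UV melts.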

[2] = melting temperature; fluorescence melt of hairpins on a sequencing array, two-state fit, raised by 9.35 °C to match UV melts; conditions: sodium 0.088 M
How it was run: as §1

Sequence	folding enthalpy [1] [kcal/mol]	Tm [2] [°C]
GATCAGGAACCTGATC ((((((....))))))	-35	54.5
GCTTGGCGAAAGCATAGC (((..((....))..)))	-20.3	46.2
GATGTGGGAAACCGCATC ((((.((....)).))))	-46.4	51.9
GTACATGGAAACGTGTAC (((((.(....).)))))	-32.1	45.8
GCCGGGCGAAAGCCGCGC ((..(((....)))..))	-15.2	60.1
GATCAGGAGGCTGATC ((((((....))))))	-37.2	48.2
GCAGCGCGAAAGCTCGGC ((.(.((....)).).))	-20.9	42.9
GACTGCGAAAGCAGGTC ((((((....))).)))	-13.1	58.1
GCCCCCGAAAGGGCTGGC ((((((....)))..)))	-16.2	61.8
GTGATCGCGAAAGCGCAC (((..(((....))))))	-12.6	35.6
GGGATACGAAAGTACCCC (((.(((....))).)))	-37.4	50.8
GGCTATGGAAACATAACC ((.((((....)))).))	-25.7	34.4
GACCCTCCGAAAGGAGTC (((..(((....))))))	-7.33	23.4
GCTGCGCGAAAGCGTCGC ((..(((....)))..))	-15.2	51.4
GCCAGGGGAAACCCCGAC (.(.(((....))).).)	-9.47	32.6
GTCCCCGAAAGGGATGAC ((((((....)))..)))	-14.6	44.8
GTCACACGAAAGTGGAC (((.(((....))))))	-18.7	48.6
GTCATCGAAAGATTTGAC ((((((....)))..)))	-13.2	29.4
GATCTTAGAGAAGATC ((((((....))))))	-21.1	37.7
ATACAGAAATGTAT (((((....)))))	-10.4	25.3
GTGCGTGGAAACATGCGC (.((.((....)).)).)	-29.6	49.5
CGTTCCGGAAACGGCACG (((.(((....))).)))	-34.9	48.5
GTGGGTGGAAACGCTCAC (((.(.(....).).)))	-33	40.6

Sequence	folding enthalpy [1] [kcal/mol]	Tm [2] [°C]
GAATGCGAAAGCATTTC ((((((....))).)))	-12.5	50.2
GTGCCCCGAAAGGGACAC (((.(((....))).)))	-42.9	62.5
GCACAGCGAAAGCTATGC (((.(((....))).)))	-40.8	49.5
GATCAATTCGTTGATC ((((((....))))))	-37.8	48.6
GACAACGAAAGTTGGTC ((((((....))).)))	-19.7	53.1
GATCCCGTCGGGATC ((((((...))))))	-37.7	67.2
GCGGGGCGAAAGCCAAGC ((..(((....)))..))	-27.7	65
GATCAACAGATTGATC ((((((....))))))	-30.1	40.4
GCGGGCGAAAGCCGTCGC ((((((....)))..)))	-17.3	54.5
GGAGAACCGAAAGGTTCC (((..(((....))))))	-9.16	43.1
GATCCACCATGGATC ((((((...))))))	-37.4	49.7
GCGCGAGGAAACCCACGC (((.(.(....).).)))	-20.3	40
GGATATACGAAAGTATCC (((..(((....))))))	-16.9	36
GATCGACAGTTCGATC ((((((....))))))	-44.4	49.2
GATCCTCTCAAGGATC ((((((....))))))	-39.9	53.2
TCCGTGAAAACGGA (((((....)))))	-18	53.8
GCTTGCGGAAACACAAGC (((((.(....).)))))	-23.6	46.8
GGCATCGGAAACGACGCC (((.(((....))).)))	-42.1	52.3
GTTGTCGAAAGACGAAAC ((((((....)))..)))	-9.08	29.1
GGACGCGAAAGCGAGTCC ((((((....)))..)))	-21	55.4
GGCGTCCGAAAGGAAGCC (((.(((....))).)))	-34.7	67
GAAGCCGCGAAAGCGTTC (((..(((....))))))	-11	26.3
GATCCCAAAGGGATC ((((((...))))))	-35.4	65.5
